Results as given in ChEMBL document CHEMBL4385646, “Structural development of 1H-pyrazolo-[3,4-b]pyridine-4-carboxylic acid derivatives as human peroxisome proliferator-activated receptor alpha (PPARα)-selective agonists” (Bioorg Med Chem Lett, 2019).
The source made the active and inactive calls. No cut-off for these calls is given here.

Tests used:
[1] = biological target: T1, Peroxisome proliferator-activated receptor alpha (Homo sapiens) (UniProt Q07869); assay: Transactivation of human GAL4-fused PPARalpha LBD expressed in human HepG2 cells at 1 uM after 24 hrs by dual renilla-luciferase reporter gene assay relative to fenofibrate; assay type: cell-based
T1 sequence (whole entry): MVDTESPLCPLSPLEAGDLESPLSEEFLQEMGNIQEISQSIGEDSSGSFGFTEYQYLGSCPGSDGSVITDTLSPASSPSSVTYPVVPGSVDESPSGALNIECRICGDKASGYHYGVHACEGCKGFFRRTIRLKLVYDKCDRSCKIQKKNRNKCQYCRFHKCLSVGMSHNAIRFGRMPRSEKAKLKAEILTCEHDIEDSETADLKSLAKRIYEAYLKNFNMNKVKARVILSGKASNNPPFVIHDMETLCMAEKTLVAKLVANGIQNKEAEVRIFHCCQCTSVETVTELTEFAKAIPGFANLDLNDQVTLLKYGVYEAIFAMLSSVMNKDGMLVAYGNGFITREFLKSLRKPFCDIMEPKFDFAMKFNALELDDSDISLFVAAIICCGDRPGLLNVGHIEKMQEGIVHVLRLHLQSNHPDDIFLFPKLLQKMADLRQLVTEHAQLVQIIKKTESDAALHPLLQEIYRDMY
Method in brief: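 HepG2 cells cotransfected with 4xUAS-tk-luc and pBIND-hPPARα. Cells treated 24 h with compound at 1 μM final; fenofibrate 10 μM served as reference and 0.1% DMSO as vehicle. Read-out by reporter gene luciferase assay.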

[2] = Solubility of the compound in pH 7.4 PBS at 100 uM incubated for 10 mins under shaking condition by HPLC analysis; assay type: physicochemical
Method in brief: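 Aqueous solubility determined in PBS, pH 7.4; reported in μM.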

[3] = Apparent permeability from apical to basolateral side in human Caco2 cells at 25 uM measured up to 2 hrs by LC/MS/MS analysis; assay type: ADME, cell-based; conditions: Caco-2
Method in brief: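 Caco-2 monolayers; permeability measured apical-to-basolateral (A–B) at 25 μM compound, reported as ×10⁻⁶ cm/s.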

[4] = Protein binding in human plasma at 20 uM after 5 hrs by LC/MS/MS analysis; assay type: ADME, cell-free; conditions: 5 h, 20 µM
Method in brief: (§1)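 Compound at 20 μM incubated with plasma at 37°C for 5 h; percent bound to protein determined. Final DMSO 0.2%.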

[5] = Protein binding in rat plasma at 20 uM after 5 hrs by LC/MS/MS analysis; assay type: ADME, cell-free; conditions: 5 h, 20 µM; method in brief: as §1
[6] = Metabolic stability in human liver microsomes assessed as parent compound remaining at 0.5 uM after 60 mins in presence of NADPH by LC/MS/MS analysis; assay type: ADME, Microsome; conditions: microsomes, 1 h, 0.5 µM
Method in brief: (§2)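 Compound at 0.5 μM incubated with liver microsomes at 37°C for 1 h; result given as percent remaining. Final DMSO 0.2%.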

[7] = Metabolic stability in rat liver microsomes assessed as parent compound remaining at 0.5 uM after 60 mins in presence of NADPH by LC/MS/MS analysis; assay type: ADME, Microsome; conditions: microsomes, 1 h, 0.5 µM; method in brief: as §2
[8] = biological target: T2, Peroxisome proliferator-activated receptor alpha (Homo sapiens, UniProt Q07869); assay: Transactivation of human GAL4-fused PPARalpha LBD expressed in human HepG2 cells after 24 hrs by renilla luciferase reporter gene assay; assay type: cell-based
T2 sequence (Q07869 whole entry): T1 sequence (whole entry)

[9] = biological target: T1, Peroxisome proliferator-activated receptor alpha (Homo sapiens); assay: Transactivation of human […] PPARalpha LBD expressed in human HepG2 cells at 1 uM by renilla luciferase reporter gene assay relative to control; assay type: cell-based
[10] = biological target: Peroxisome proliferator-activated receptor alpha (Homo sapiens) (UniProt Q07869); assay: Displacement of fluormone pan-PPAR green from GST-tagged human PPARalpha ligand binding domain after 3 hrs by TR-FRET assay

Work on `Cc1cc(C(=O)O)c2c(C(C)C)nn(-c3cccc(OCc4ccccc4)c3)c2n1` yielded an activation relative to fenofibrate [1] of 47.4.

`Cc1cc(C(=O)[O-])c2c(C(C)C)nn(-c3ccc(Cl)cc3)c2n1.[Na+]` showed a solubility at 10 min, 100 µM [2] of over 95 µM, a Papp A→B at 2 h, 25 µM [3] of 22.5 ×10⁻⁶ cm/s and a PPB [4] of 99.7%. The PPB [5] was 98.9%, the Stability [6] was 91% and the Stability [7] was 92%.

`CC(C)c1nn(-c2ccc(Br)cc2)c2nc(C3CC3)cc(C(=O)O)c12` showed an activation relative to fenofibrate [1] of 199 and an EC50 [8] of 1980 nM.

Work on `CCc1cc(C(=O)O)c2c(C3CCCC3)nn(-c3ccc(Cl)cc3)c2n1` yielded an activation relative to fenofibrate [1] of 78.2.

Molecule `CC(C)c1nn(-c2ccc(F)cc2)c2nc(C3CC3)cc(C(=O)O)c12` has a fold change (FC) [9] of 151.

Molecule `CC(C)c1nn(-c2cccc(Cl)c2)c2nc(C3CC3)cc(C(=O)O)c12` has an activation relative to fenofibrate [1] of 163 and an EC50 [8] of over 1340 nM.

Molecule `CC(C)c1nn(-c2ccc(F)cc2)c2ncc(C(=O)O)c(Cl)c12` has an activation relative to fenofibrate [1] of 6.21.

Molecule `CCC(C)c1nn(-c2ccc(Cl)cc2)c2nc(C)cc(C(=O)O)c12` (stereo not drawn) has an activation relative to fenofibrate [1] of 176 and an EC50 [8] of 680 nM.

Molecule `Cc1cc(C(=O)O)c2c(C(C)C)nn(-c3ccc(C(F)(F)F)cc3)c2n1` has an activation relative to fenofibrate [1] of 26.

In the case of `Cc1cc(C(=O)O)c2c(C(C)(C)C)nn(-c3ccc(Cl)cc3)c2n1`, the activation relative to fenofibrate [1] is reported as 2.26 and the inhibition [10] is reported as “inactive”.

Work on `CCc1cc(C(=O)O)c2c(C(CC)CC)nn(-c3ccc(F)cc3)c2n1` yielded an activation relative to fenofibrate [1] of 250 and an EC50 [8] of 1530 nM.

With `CC(C)(Sc1ccc(CCN(CCCCC2CCCCC2)C(=O)NC2CCCCC2)cc1)C(=O)O` the activation relative to fenofibrate [1] was 200.

Work on `CC(C)c1nn(-c2ccc(Cl)cc2)c2nc(-c3ccccc3)cc(C(=O)O)c12` yielded an activation relative to fenofibrate [1] of 243 and an EC50 [8] of 1800 nM.

For `CCc1cc(C(=O)O)c2c(C(C)C)nn(-c3ccc(Cl)cc3)c2n1`, the activation relative to fenofibrate [1] was 196 and the EC50 [8] was 1390 nM.

Work on `CCc1cc(C(=O)O)c2c(C(C)C)nn(-c3ccc(Br)cc3)c2n1` yielded an activation relative to fenofibrate [1] of 251 and an EC50 [8] of 1230 nM.

With `Cc1cc(C(=O)O)c2c(C(C)C)nn(-c3ccc(I)cc3)c2n1` the activation relative to fenofibrate [1] was 111 and the EC50 [8] was 2410 nM.

`CCC(CC)c1nn(-c2ccc(F)cc2)c2nc(C)cc(C(=O)O)c12` gave an activation relative to fenofibrate [1] of 205 and an EC50 [8] of 1450 nM.

Molecule `CCc1cc(C(=O)O)c2c(C(C)C)nn(-c3ccc(Cl)cn3)c2n1` has an activation relative to fenofibrate [1] of 16.2.

`CCC(C)c1nn(-c2ccc(Cl)cc2)c2nc(C3CC3)cc(C(=O)O)c12` (stereo not drawn) gave an activation relative to fenofibrate [1] of 224 and an EC50 [8] of 460 nM.

With `Cc1cc(C(=O)O)c2c(C(C)C)nn(-c3ccc(F)cc3)c2n1` the activation relative to fenofibrate [1] was 79.2 and the EC50 [8] was 2060 nM.

In the case of `Cc1cc(C(=O)O)c2c(C)nn(-c3ccccc3)c2n1`, the activation relative to fenofibrate [1] is reported as 13.6.

Work on `Cc1cc(C(=O)O)c2c(C(C)C)nn(-c3ccc(Br)cc3)c2n1` yielded an activation relative to fenofibrate [1] of 85.2 and an EC50 [8] of over 4010 nM.

In the case of `CC(C)c1nn(-c2ccc(Cl)cc2)c2nc(C3CC3)cc(C(=O)O)c12`, the activation relative to fenofibrate [1] is reported as 114 and the EC50 [8] is reported as over 2740 nM.

`CCC(CC)c1nn(-c2ccc(Cl)cc2)c2nc(C)cc(C(=O)O)c12` gave an activation relative to fenofibrate [1] of 183 and an EC50 [8] of over 3570 nM.

In the case of `O=C(O)c1cc(C2CC2)nc2c1c(C1CCC1)nn2-c1ccc(Cl)cc1`, the activation relative to fenofibrate [1] is reported as 88.3.

In the case of `Cc1cc(C(=O)O)c2c(C(C)C)nn(-c3ccc(Cl)c(Cl)c3)c2n1`, the activation relative to fenofibrate [1] is reported as 51.

Molecule `CCc1cc(C(=O)O)c2c(C(CC)CC)nn(-c3ccc(Cl)cc3)c2n1` has an activation relative to fenofibrate [1] of 213 and an EC50 [8] of 1240 nM.

With `Cc1cc(C(=O)O)c2c(C3CCCC3)nn(-c3ccc(Cl)cc3)c2n1` the activation relative to fenofibrate [1] was 64.8.

`CCc1cc(C(=O)O)c2c(C(C)C)nn(-c3cccc(Cl)c3)c2n1` gave an activation relative to fenofibrate [1] of 192 and an EC50 [8] of over 2270 nM.

`O=C(O)c1cc(C2CC2)nc2c1c(C1CCCC1)nn2-c1ccc(Cl)cc1` showed an activation relative to fenofibrate [1] of 76.8.

With `Cc1cc(C(=O)O)c2c(C3CC3)nn(-c3ccc(Cl)cc3)c2n1` the activation relative to fenofibrate [1] was 24.6.

`CCC(Cc1cc(C)nc2c1c(C(C)C)nn2-c1ccc(F)cc1)C(=O)O` (stereo not drawn) gave an activation relative to fenofibrate [1] of 1.53.

With `Cc1cc(C(=O)O)c2c(C(C)(C)C)nn(-c3cccc(Cl)c3)c2n1` the activation relative to fenofibrate [1] was 5.75.

With `CCc1cc(C(=O)O)c2c(C(C)C)nn(-c3ccc(I)cc3)c2n1` the activation relative to fenofibrate [1] was 111 and the EC50 [8] was 1760 nM.

`Cc1cc(C(=O)O)c2c(C(C)C)nn(-c3cccc(Cl)c3)c2n1` gave an activation relative to fenofibrate [1] of 96.7.
